# PTK2B oligo ant = antagonists of human Pyk2 oligomerization; Q14289; Q293 cells, Pyk2 FERM NanoBiT luminescence; hits give low values; z-score (the deposit names both 25 µM and 10 µM); 99,000 compounds, 0.83% hits;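 active = Z-score of -3 or lower, scaled per plate to the spread of control and sample wells; inactive = z-score above -3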;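 note: negative z-score means lost luminescence so less FERM oligomerization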
# Target sequence (Q14289 whole entry, looked up): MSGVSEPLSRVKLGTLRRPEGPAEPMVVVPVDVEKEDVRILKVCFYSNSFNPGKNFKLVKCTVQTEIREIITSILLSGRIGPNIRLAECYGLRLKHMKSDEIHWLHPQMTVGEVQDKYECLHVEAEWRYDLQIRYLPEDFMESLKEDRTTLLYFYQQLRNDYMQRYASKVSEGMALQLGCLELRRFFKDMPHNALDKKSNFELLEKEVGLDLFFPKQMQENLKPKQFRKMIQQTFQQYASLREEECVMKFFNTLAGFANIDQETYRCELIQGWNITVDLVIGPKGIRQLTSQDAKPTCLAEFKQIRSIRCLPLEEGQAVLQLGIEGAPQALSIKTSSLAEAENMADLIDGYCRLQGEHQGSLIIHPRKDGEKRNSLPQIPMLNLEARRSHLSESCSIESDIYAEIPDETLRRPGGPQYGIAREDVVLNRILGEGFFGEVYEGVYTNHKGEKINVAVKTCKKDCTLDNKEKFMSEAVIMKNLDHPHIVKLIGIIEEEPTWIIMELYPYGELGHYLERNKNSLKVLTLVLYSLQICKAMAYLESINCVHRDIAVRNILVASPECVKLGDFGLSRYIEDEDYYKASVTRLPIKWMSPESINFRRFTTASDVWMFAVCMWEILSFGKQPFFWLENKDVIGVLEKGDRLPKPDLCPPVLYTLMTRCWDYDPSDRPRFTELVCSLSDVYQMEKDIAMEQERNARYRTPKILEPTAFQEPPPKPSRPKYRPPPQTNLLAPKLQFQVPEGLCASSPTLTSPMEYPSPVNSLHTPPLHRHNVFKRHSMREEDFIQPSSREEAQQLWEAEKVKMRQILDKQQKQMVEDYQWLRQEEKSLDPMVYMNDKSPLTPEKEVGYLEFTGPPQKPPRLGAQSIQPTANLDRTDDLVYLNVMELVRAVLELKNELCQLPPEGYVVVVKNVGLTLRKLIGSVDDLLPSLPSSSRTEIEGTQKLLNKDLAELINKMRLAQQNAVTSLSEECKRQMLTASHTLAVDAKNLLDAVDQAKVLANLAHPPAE
# Ecoli tolC = E. coli tolC mutant growth inhibition | E. coli BW25113 tolC mutant growth, OD615 | growth inhibition, % at 10 µM (by protocol) | 65,000 compounds, 2.2% hits | AID 573;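 active = growth inhibition at or above a cutoff equal to the mean over every tested compound plus 3 SD, cut at about 60% in these data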;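 note: growth measured after 20 h incubation at 37 °C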
#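 Doses: one dose of 10 µM final / Material: E. coli BW25113 ΔtolC::kan, tolC deletion mutant strain / Buffer or medium: LB with kanamycin 50 µg/mL / Evaluation: percent growth inhibition / Detection: optical density read at 615 nm / Incubation: 37 °C, 20 h exposure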
# Ecoli WT expand = growth inhibitors of E. coli BW25113 wild type. OD600 absorbance. growth inhibition, % at 100 µM. 98,000 compounds, 0.15% hits;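 active = growth inhibition above about 50% at one test dose, limit read from the data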;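 note: growth measured after 20 h incubation at 37 °C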
# PostGolgi ctrl = inhibits growth of the yeast control strain | efflux-deficient yeast background strain, growth absorbance A615, 16 h | inhibition, % at 10 µM | 98,000 compounds, 5% hits | AID 738
# PostGolgi yeast = growth inhibition of a yeast mutant, post-Golgi transport screen; post-Golgi transport phenotypic cell assay; inhibition, % at 10 µM; 98,000 compounds, 0.9% hits; AID 739;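 note: yeast cells grown in 1536-well plates; yeast grown about 18 h at 30C before absorbance read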
# Calb biofilm kill = kills Candida albicans biofilms; inhibition, % at 6 µM; C. albicans biofilm + clotrimazole, Alamar Blue; AID 834; 85,000 compounds, 0.14% hits;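 active = inhibition above 20%; inactive = inhibition below 20%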;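 note: preformed 24 hr biofilms exposed to compound for 48 hr; 0% = biofilm without compound and 100% = blank killed by clotrimazole plus chlorhexidine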
# Active calls of the source: *; / = no result given. Sampled rows, rich in hits. Any-hit rate of the full collection: about 6.5%. Cut-off read from the data, not from the text of the source, unless noted: active = inhibition above about 30%; inactive = the rest.
SMILES,PTK2B oligo ant,Ecoli tolC,Ecoli WT expand,PostGolgi ctrl,PostGolgi yeast,Calb biofilm kill
CCn1c(=NC(=O)c2ccc(N3C(=O)CCC3=O)cc2)sc2c(OC)ccc(OC)c21,/,10,-4,16,37*,1
CCCn1c(SCc2ccc(Cl)cc2)nc2c1c(=O)[nH]c(=O)n2C,-1.8,25,-10,60*,19,-6
CO/N=C(/CS(=O)(=O)Cc1ccccc1Cl)c1ccc(Cl)cc1Cl,-1.4,/,-6,33*,-1,/
Oc1ccc(-c2csc(-c3ccccc3)n2)cc1O,-1.8,/,35,59*,1,7
Clc1ccc(Cn2ncc3c(NCc4ccccc4)ncnc32)cc1,-1.9,/,-7,41*,-6,6
COC(=O)c1cc(OC)c(OC)cc1NC(=O)CC1CCCCC1,-1.9,14,-2,42*,2,2
Cc1ccc(C(=O)N2c3ccccc3N(Cc3ccccc3)C(=O)C2(C)C)cc1,-1.3,/,-15,20,6,5
O=C(CNC(=O)c1ccc(Oc2ccccc2)cc1)OC1CCCCC1=O (stereo not drawn),1,/,4,-7,11,/
O=C(NC1CCN(C(=O)N2c3ccccc3Sc3ccccc32)CC1)c1ccco1,-1.5,60,-6,15,-5,5
CC1CCc2sc3c(c2C1)c1ncnn1c(=O)n3CC(=O)c1ccc(Br)cc1 (stereo not drawn),0.87,-7,/,/,/,5
Cc1nnc(SCC(=O)Nc2ccccc2NC(=O)CSc2nnc(C)s2)s1,-0.37,-9,6,6,6,5
CC(=O)Nc1ccc(S(=O)(=O)Nc2nc3ccccc3s2)cc1,0.78,/,5,7,1,3
COc1ccc(S(=O)(=O)N2CCN(Cc3ccc(Cl)cc3)CC2)cc1,-0.53,18,-2,23,3,6
N#Cc1c(NC(=O)Cn2c(=O)oc3ccccc32)oc(-c2ccccc2)c1-c1ccccc1,-3.8*,15,-11,3,-2,1
Cc1cc(C)c(S(=O)(=O)c2ccccc2C)c(Cl)n1,0.14,/,1,2,17,/
O=C1Nc2ccccc2C12NCCc1c2[nH]c2ccccc12 (stereo not drawn),-0.49,/,9,-6,3,2
Cc1ccc(C)c(C(=O)CSc2n[nH]c(-c3ccncc3)n2)c1,0.68,99*,4,0,-1,/
Cc1cc(OCC(=O)Nc2ccc(F)c(F)c2)nc(C(C)C)n1,0.81,/,-4,-1,-4,/
O=C1c2[nH]nc(-c3ccccc3O)c2C(c2ccccc2F)N1Cc1ccco1 (stereo not drawn),-3.4*,100*,6,10,-3,4
CCOc1ccc(NC(=O)N(C2CCCCC2)C(C)c2ccncc2)cc1 (stereo not drawn),1.9,-17,-3,23,23,/
Cc1cc(=O)[nH]c(Nc2c(C)n(C)n(-c3ccccc3)c2=O)n1,-0.56,-6,0,-8,-3,7
COc1cccc(C2NC(CCSC)(C(=O)O)C3C(=O)N(C(C)C)C(=O)C23)c1O (stereo not drawn),/,-23,-3,40*,-9,6
COc1ccc(-c2noc(C3CCCN(S(=O)(=O)c4cccc(Cl)c4C)C3)n2)cc1OC (stereo not drawn),-0.58,15,-9,50*,22,-3
CCCCCn1c(=NC(=O)c2ccco2)c(C(=O)OCC)cc2c(=O)n3ccccc3nc21,-1.3,8,-5,33*,-4,8
Brc1cccc(C2CC(c3ccccc3)n3nnnc3N2)c1 (stereo not drawn),-0.87,63*,14,9,6,-1
SMILES,PTK2B oligo ant,Ecoli tolC,Ecoli WT expand,PostGolgi ctrl,PostGolgi yeast,Calb biofilm kill
O=C(CCN1CCN(Cc2ccccc2)CC1)Nc1cccc(Cl)c1,0.14,10,7,9,15,10
Cc1nnc(SCC(=O)Nc2nsc(-c3ccc(C(C)(C)C)cc3)n2)s1,/,/,-7,62*,-1,5
c1ccc(Cn2nnc3c(N4CCN(Cc5ccc6c(c5)OCO6)CC4)ncnc32)cc1,-2.8,61*,-24,11,-5,7
CCOc1ccc(CCNC(=O)c2cc3ccccn3n2)cc1OCC,/,/,0,5,-4,1
O=C1CC(c2cccc(Br)c2)c2cc3c(cc2N1)CCC3 (stereo not drawn),-0.49,/,-2,90*,19,/
Cc1ccc(C(=O)COC(=O)CCC(=O)Nc2cccc(Cl)c2)cc1[N+](=O)[O-],0.34,/,-7,15,-10,/
CCSc1c(-c2ccccc2)nc2c(C)cccc2c1C(=O)O,1,/,0,10,-2,/
O=Cc1ccc2oc3nc4n(c(=O)c3c(=O)c2c1)CCCS4,0.19,/,5,-3,-5,7
CC(C)(C)OC(=O)N[C@@H](Cc1ccccc1)c1nnc(S(=O)(=O)Cc2cccc(F)c2)o1,/,9,3,22,18,9
Nc1ccc(Oc2ccc3nc(-c4ccccc4)c(-c4ccc([N+](=O)[O-])cc4)nc3c2)cc1,-1.9,/,-15,19,37*,/
S=c1[nH]nc(CSc2nc3ccccc3s2)n1Cc1ccccc1,0.04,/,-6,34*,-7,7

# Screening results (PubChem)
